Assay results from ChEMBL document CHEMBL3297648, “Diterpenoids from the Chinese liverwort Heteroscyphus tener and their antiproliferative effects” (J Nat Prod, 2014).
Calls of active or inactive are those of the source. The calls are words filed in the database; no cut-off is given here.

Key:
[1] = tested on: PC-3; assay: Induction of apoptosis in human PC3 cells assessed as late apoptotic cells at 20 uM after 24 hrs by Annexin V-FITC/propidium iodide staining based flow cytometry (reference value: 7.92%); format: functional
Summary of the method: (§1)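 Cells seeded in 6-well plates for 24 h, then given 20 μM for the stated times. Cells were trypsinized, PBS-washed, stained with annexin V-FITC/PI, and analysed immediately by flow cytometry. Means ± SD of three independent experiments; Student's t test against untreated control.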

[2] = tested on: PC-3; assay: Induction of apoptosis in human PC3 cells assessed as early apoptotic cells at 20 uM after 4 hrs by Annexin V-FITC/propidium iodide staining based flow cytometry (reference value: 0.79%); format: functional; summary of the method: as §1
[3] = tested on: NCI-H446; assay: Antiproliferative activity against human NCI-H446 cells assessed as inhibition of cell viability after 24 hrs by MTT assay; format: functional, cell-based; details: NCI-H446, 24 h
Summary of the method: (§2)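 Cells grown to 50–70% confluence (RWPE1 in K-SFM with pituitary extract and EGF; the other lines in RPMI 1640 with 10% FBS), 5% CO2, 37 °C. Treated for 24 h with DMSO vehicle, compounds, or cisplatin as positive control. MTT (5 mg/mL) added for 4 h, formazan dissolved in DMSO, absorbance read at 570 nm. Viability taken relative to untreated cells after blank subtraction, IC50 fitted from % viability, at least three experiments.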

[4] = tested on: DU-145; assay: Induction of apoptosis in human DU145 cells assessed as late apoptotic cells at 20 uM after 12 hrs by Annexin V-FITC/propidium iodide staining based flow cytometry (reference value: 1.53%); format: functional; summary of the method: as §1
[5] = tested on: DU-145; assay: Induction of ROS generation in human DU145 cells at 20 uM pretreated for 1 hr with 5 mM antioxidant NAC measured after 24 hrs by DCFH-DA staining based flow cytometry; format: functional, cell-based
Summary of the method: (§3)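 Cells in RPMI 1640 with 10% FBS, 5% CO2, 37 °C, treated at 50−70% confluence (DMSO vehicle). After exposure, cells were loaded with 10 μM DCFH-DA for 30 min at 37 °C, washed, resuspended in PBS, and read at once by flow cytometry. For NAC runs, cells got 5 mM NAC 1 h before compound. ROS reported as ratio relative to untreated control.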

[6] = tested on: DU-145; assay: Induction of apoptosis in human DU145 cells assessed as cleaved caspase-3 level at 20 uM after 12 hrs by western blot analysis; format: functional, cell-based
Summary of the method: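 Cells exposed to 20 μM for the stated times. Lysis in RIPA plus protease inhibitors, BCA protein assay, equal protein on 12% SDS-PAGE, transfer to nitrocellulose. Blocking in 5% milk/TBST 1 h; primary antibodies overnight at 4 °C; secondary 1:2000 for 45 min; ECL detection. GAPDH served as loading control.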

[7] = tested on: PC-3; assay: Induction of apoptosis in human PC3 cells assessed as early apoptotic cells at 20 uM after 24 hrs by Annexin V-FITC/propidium iodide staining based flow cytometry (reference value: 0.79%); format: functional; summary of the method: as §1
[8] = biological target: Serine/threonine-protein kinase ATR (Homo sapiens) (UniProt Q13535); assay: Activation of ATR in human DU145 cells assessed as ChK1 phosphorylation at Ser296 at 20 uM after 12 hrs by western blot analysis; format: cell-based; details: DU-145
Sequence of Serine/threonine-protein kinase ATR (Homo sapiens) (Q13535 whole entry, looked up): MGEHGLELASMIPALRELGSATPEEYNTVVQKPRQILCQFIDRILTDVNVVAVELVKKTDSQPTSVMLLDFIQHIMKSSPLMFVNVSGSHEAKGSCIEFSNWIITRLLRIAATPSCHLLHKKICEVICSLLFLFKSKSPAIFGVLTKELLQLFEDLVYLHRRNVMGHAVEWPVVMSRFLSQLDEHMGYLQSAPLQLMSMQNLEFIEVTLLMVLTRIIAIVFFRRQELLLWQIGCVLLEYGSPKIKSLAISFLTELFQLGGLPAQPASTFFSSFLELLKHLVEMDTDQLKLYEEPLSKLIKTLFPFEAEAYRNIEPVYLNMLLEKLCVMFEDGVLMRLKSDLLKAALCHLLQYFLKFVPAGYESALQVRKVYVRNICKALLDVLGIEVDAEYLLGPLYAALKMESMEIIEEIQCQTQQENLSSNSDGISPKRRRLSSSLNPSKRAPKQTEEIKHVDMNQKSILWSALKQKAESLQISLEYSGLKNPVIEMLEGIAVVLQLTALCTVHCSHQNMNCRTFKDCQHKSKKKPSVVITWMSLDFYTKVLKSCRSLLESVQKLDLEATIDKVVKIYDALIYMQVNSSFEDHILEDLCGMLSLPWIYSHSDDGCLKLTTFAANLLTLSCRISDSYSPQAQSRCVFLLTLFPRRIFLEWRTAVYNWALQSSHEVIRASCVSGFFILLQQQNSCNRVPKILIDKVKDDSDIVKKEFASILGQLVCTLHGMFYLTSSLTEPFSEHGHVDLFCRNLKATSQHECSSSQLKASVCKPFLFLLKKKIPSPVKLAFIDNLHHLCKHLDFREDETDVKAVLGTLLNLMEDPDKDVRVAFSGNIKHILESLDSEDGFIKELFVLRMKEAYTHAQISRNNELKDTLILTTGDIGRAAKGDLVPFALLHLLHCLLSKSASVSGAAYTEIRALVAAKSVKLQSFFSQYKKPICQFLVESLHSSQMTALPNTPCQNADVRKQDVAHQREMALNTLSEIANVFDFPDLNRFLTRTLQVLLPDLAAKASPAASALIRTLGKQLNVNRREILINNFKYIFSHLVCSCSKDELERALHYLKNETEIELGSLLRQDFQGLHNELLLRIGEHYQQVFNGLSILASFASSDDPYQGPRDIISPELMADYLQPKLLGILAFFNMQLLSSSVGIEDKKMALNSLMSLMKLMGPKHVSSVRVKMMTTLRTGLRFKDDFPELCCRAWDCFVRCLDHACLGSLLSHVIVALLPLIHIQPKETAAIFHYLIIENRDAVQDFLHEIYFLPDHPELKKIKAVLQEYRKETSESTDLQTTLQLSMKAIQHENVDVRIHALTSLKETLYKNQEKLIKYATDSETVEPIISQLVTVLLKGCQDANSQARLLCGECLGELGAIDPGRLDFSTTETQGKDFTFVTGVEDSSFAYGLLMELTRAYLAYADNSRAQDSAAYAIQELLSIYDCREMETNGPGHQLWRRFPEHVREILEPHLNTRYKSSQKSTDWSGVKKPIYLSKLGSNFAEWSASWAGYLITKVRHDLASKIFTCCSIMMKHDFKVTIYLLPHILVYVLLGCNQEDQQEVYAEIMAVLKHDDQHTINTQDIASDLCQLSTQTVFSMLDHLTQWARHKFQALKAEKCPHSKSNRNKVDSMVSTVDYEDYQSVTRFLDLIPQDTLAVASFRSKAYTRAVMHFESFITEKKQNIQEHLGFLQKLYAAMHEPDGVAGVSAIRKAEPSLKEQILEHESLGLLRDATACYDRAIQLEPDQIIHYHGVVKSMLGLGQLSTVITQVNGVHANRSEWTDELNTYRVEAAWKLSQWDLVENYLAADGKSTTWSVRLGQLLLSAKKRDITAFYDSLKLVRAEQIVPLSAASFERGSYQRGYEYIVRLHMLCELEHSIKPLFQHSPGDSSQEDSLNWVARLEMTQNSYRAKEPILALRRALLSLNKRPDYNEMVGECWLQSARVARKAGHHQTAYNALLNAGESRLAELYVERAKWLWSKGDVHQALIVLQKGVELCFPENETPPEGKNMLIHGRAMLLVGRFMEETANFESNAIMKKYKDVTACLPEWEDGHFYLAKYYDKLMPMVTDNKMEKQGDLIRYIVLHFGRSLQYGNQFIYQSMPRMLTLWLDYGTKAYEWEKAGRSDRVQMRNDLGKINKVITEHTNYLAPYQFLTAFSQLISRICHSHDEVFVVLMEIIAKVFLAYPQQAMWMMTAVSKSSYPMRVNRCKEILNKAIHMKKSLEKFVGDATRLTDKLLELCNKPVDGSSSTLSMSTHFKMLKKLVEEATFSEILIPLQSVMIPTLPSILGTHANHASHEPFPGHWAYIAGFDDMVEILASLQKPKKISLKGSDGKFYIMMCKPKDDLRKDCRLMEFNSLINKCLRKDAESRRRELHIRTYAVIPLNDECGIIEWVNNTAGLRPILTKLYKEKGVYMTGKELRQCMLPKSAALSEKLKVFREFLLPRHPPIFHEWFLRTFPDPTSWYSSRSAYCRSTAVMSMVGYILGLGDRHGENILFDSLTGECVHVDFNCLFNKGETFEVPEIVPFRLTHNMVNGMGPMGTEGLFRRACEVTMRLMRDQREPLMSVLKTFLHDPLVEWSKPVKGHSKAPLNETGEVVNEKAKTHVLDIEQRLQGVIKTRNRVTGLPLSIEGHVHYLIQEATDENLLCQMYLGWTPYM
Summary of the method: (§4)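 Cells treated at 20 μM for various times, lysed in RIPA buffer with protease/phosphatase inhibitors, protein quantified by BCA. Equal protein run on 12% SDS-PAGE, transferred to nitrocellulose, blocked 1 h in 5% milk/TBST, primary antibodies overnight at 4 °C, secondary 1:2000 for 45 min, ECL detection on film. GAPDH used as loading control.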

[9] = tested on: DU-145; assay: Cell cycle arrest in human DU145 cells assessed as accumulation at subG1 phase at 20 uM after 24 hrs by propidium iodide staining based flow cytometry (reference value: 0.28%); format: functional
[10] = tested on: K562; assay: Antiproliferative activity against human K562 cells assessed as inhibition of cell viability after 24 hrs by MTT assay; format: functional, cell-based; details: K562, 24 h; summary of the method: as §2
[11] = tested on: DU-145; assay: Increase in H2AX protein expression in human DU145 cells at 20 uM after 2 to 48 hrs by western blot analysis; format: functional, cell-based; summary of the method: as §4
[12] = Decrease in cyclin D1 protein expression in human DU145 cells by western blot analysis; format: functional, cell-based; details: DU-145, TDE = time-dependent effect
Summary of the method: (§5)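 Western blot of cyclin D1, cyclin E, Cdk4 and p21 in PC3 and DU145 lysates. Lysis in RIPA buffer plus protease inhibitors, BCA quantification, 12% SDS-PAGE, nitrocellulose transfer, milk block, primaries overnight at 4 °C, secondary 1:2000 for 45 min, ECL read-out. GAPDH served as loading control.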

[13] = tested on: PC-3; assay: Induction of apoptosis in human PC3 cells assessed as necrotic cells at 20 uM after 8 hrs by Annexin V-FITC/propidium iodide staining based flow cytometry (reference value: 0.98%); format: functional; summary of the method: as §1
[14] = tested on: PC-3; assay: Increase in p21CIP1 protein expression in human PC3 cells after 2 to 48 hrs by western blot analysis; format: functional, cell-based; summary of the method: as §5
[15] = tested on: DU-145; assay: Induction of apoptosis in human DU145 cells assessed as necrotic cells at 20 uM after 4 hrs by Annexin V-FITC/propidium iodide staining based flow cytometry (reference value: 0.21%); format: functional; summary of the method: as §1
[16] = tested on: DU-145; assay: Induction of apoptosis in human DU145 cells assessed as necrotic cells at 20 uM after 12 hrs by Annexin V-FITC/propidium iodide staining based flow cytometry (reference value: 0.21%); format: functional; summary of the method: as §1
[17] = Antiproliferative activity against HBE cells assessed as inhibition of cell viability after 24 hrs by MTT assay; format: cell-based; details: Homo sapiens; summary of the method: as §2
[18] = tested on: DU-145; assay: Cell cycle arrest at G0/G1 phase in human DU145 cells after 24 hrs by propidium iodide staining based flow cytometry; format: functional
[19] = tested on: DU-145; assay: Increase in p21CIP1 protein expression in human DU145 cells after 2 to 48 hrs by western blot analysis; format: functional, cell-based; summary of the method: as §5
[20] = tested on: PC-3; assay: Induction of apoptosis in human PC3 cells assessed as increase in caspase-3 activity using Ac-DEVD-AMC as substrate at 20 uM by fluorometric method; format: functional, cell-based; details: TDE = time-dependent effect
Summary of the method: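 Cells treated with 20 μM for the stated times. Pellets lysed on ice 15 min, spun at 14 000g for 15 min at 4 °C. Supernatant assayed in buffer containing CHAPS, 10% glycerol, 2 mM EDTA, 5 mM DTT for 2 h at 37 °C. Fluorescence read at ex 380/em 440 nm.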

[21] = tested on: PC-3; assay: Induction of apoptosis in human PC3 cells assessed as late apoptotic cells at 20 uM after 12 hrs by Annexin V-FITC/propidium iodide staining based flow cytometry (reference value: 7.92%); format: functional; summary of the method: as §1
[22] = tested on: PC-3; assay: Induction of DNA damage in human PC3 cells assessed as gamma-H2AX phosphorylation at ser139 at 20 uM by western blot analysis; format: functional, cell-based; details: TDE = time-dependent effect; summary of the method: as §4
[23] = biological target: Breast cancer type 1 susceptibility protein (Homo sapiens) (UniProt P38398); assay: Inactivation of BRCA1 in human DU145 cells assessed as decline in BRCA1 phosphorylation at Ser1524 at 20 uM by western blot analysis; format: cell-based; details: DU-145; summary of the method: as §4
Sequence of Breast cancer type 1 susceptibility protein (Homo sapiens) (P38398 whole entry, looked up): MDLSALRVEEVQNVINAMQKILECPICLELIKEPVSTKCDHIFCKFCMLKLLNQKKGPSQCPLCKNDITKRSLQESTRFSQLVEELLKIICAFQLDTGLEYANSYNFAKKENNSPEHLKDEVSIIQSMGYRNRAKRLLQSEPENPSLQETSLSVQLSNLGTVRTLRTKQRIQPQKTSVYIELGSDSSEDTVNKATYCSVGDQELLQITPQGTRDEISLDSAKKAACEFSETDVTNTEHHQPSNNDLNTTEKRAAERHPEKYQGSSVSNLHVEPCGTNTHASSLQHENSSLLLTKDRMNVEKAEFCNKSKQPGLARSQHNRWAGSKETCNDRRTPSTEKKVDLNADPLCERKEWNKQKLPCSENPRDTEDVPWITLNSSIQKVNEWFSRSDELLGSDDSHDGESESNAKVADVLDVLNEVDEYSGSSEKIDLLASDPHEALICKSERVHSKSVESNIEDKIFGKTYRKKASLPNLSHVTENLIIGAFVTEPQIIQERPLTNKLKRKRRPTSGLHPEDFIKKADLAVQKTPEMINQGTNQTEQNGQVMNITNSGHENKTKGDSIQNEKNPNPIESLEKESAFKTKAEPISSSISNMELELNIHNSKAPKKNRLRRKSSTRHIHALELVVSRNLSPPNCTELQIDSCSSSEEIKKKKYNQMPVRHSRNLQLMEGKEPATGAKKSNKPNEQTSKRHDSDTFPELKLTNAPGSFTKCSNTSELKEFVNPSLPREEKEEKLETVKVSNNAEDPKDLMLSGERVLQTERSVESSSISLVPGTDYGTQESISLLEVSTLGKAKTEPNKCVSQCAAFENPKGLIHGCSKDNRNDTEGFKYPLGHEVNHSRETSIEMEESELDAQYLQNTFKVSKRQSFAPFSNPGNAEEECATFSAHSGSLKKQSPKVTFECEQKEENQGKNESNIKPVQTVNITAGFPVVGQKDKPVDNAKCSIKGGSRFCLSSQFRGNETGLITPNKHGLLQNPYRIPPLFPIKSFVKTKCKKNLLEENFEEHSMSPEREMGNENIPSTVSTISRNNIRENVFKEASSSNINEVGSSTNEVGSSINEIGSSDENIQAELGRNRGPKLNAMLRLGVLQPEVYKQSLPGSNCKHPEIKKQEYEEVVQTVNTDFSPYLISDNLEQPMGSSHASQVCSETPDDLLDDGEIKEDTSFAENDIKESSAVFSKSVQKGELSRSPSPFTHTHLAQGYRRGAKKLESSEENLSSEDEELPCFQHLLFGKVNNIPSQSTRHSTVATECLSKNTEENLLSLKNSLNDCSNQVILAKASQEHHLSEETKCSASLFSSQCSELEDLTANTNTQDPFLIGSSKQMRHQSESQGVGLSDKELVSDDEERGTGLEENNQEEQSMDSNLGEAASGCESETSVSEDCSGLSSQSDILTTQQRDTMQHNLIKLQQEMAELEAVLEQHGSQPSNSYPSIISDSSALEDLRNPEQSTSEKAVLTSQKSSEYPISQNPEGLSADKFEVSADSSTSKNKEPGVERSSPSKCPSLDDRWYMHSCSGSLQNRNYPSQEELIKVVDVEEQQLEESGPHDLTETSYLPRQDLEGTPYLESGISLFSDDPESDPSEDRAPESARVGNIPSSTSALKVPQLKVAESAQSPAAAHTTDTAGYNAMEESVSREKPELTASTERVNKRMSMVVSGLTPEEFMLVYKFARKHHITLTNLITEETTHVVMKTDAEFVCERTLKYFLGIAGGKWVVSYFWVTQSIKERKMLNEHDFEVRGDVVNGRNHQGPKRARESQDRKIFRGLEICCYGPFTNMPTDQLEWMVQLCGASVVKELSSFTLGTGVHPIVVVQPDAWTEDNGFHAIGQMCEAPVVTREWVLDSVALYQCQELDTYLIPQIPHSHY

[24] = tested on: PC-3; assay: Induction of ROS generation in human PC3 cells at 20 uM after 6 hrs by DCFH-DA staining based flow cytometry; format: functional, cell-based; summary of the method: as §3
[25] = tested on: DU-145; assay: Induction of apoptosis in human DU145 cells assessed as early apoptotic cells at 20 uM after 12 hrs by Annexin V-FITC/propidium iodide staining based flow cytometry (reference value: 1.60%); format: functional; summary of the method: as §1

C=C[C@@](C)(O)CC[C@@H]1C(C)=CC[C@@H]2C(C)(C)CCC[C@@]12C
Activity [1]: 66.46% | Activity [2]: 2.48% | IC50 [3]: 39.5 µM | Activity [4]: 11.32% | Activity [5]: inactive | Activity [6]: Active | Activity [7]: 1.61% | Activity [8]: Active | Activity [9]: 2.82% | IC50 [10]: 15.8 µM | Activity [11]: inactive | inhibition [12]: tde | Activity [13]: 2.95% | Activity [14]: Active | Activity [15]: 1.54% | Activity [16]: 1.05% | IC50 [17]: 53.9 µM | Activity [18]: Dose-dependent effect | Activity [19]: Active | Activity [20]: tde | Activity [21]: 12.66% | Activity [22]: tde | inhibition [23]: Active | Activity [24]: inactive | Activity [25]: 6.55%
